Screens: PubChem, Broad Institute
ARNT-TACC3 inh: disruptors of ARNT/TACC3 protein interaction, primary screen, biochemical, AlphaScreen, single concentration; Transforming acidic coiled-coil-containing protein 3 (Homo sapiens), Q9Y6A5; AlphaScreen His-ARNT PAS-B/GST-TACC3 binding, luminescence; TACC3 fragment carries E629A point mutation; inhibition, % at 9.99 µM; actives 0.66% (n = 390,000); AID 623870, 2012;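 active = mean inhibition of replicates at least 50% and at least half of replicates each reaching 50%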;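 also: 0% = complete ARNT plus TACC3 wells and 100% = ARNT alone without TACC3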
CAL PDZ FP-1: CAL PDZ peptide-binding inhibitors, primary screen, biochemical, fluorescence polarization, Cer-tagged CAL PDZ, HTS; purified CAL PDZ, TMR-peptide fluorescence polarization, 1 h; Golgi-associated PDZ and coiled-coil motif-containing protein (Homo sapiens), Q9HD26; inhibition, % at 20 µM; actives 0.02% (n = 330,000);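 active = highest replicate inhibition of at least 40%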;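 also: plate controls were DMSO neutral control wells for no effect and unlabeled competitor peptide control wells for full effect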
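System: purified tagged CAL PDZ domain construct (CerCALP). Schedule: 1 h incubation at room temperature before polarization reading. Medium: 25 mM sodium phosphate pH 7.4, 150 mM NaCl, TCEP, IgG, Thesit. Read-out: percent inhibition from loss of millipolarization. Measured by: FP readout, S and P plane fluorescence. Probe or stimulus: fluorescent TMR peptide probe.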
CAL PDZ FP-2: untagged CAL PDZ binding inhibitors, primary screen, biochemical, fluorescence polarization, HTS; Golgi-associated PDZ and coiled-coil motif-containing protein (Homo sapiens), Q9HD26; purified CAL PDZ, TMR-peptide fluorescence polarization, 1 h; inhibition, % at 24.9 µM; actives 0.92% (n = 300,000);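 active = mean inhibition of at least 30% with at least half of replicates also reaching 30%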;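 also: 0% = DMSO neutral control and 100% = excess unlabeled competitor peptide PRC23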
An asterisk follows results filed as active; . = no result given. Sampled rows, rich in hits. Any-hit rate of the full collection: about 1.2%.

SMILES | ARNT-TACC3 inh | CAL PDZ FP-1 | CAL PDZ FP-2
COc1cccc2sc(Nc3nc(-c4ccccn4)cs3)nc12 | 45* | 1 | -2
Cc1ccc(C(=O)N/C(=C/c2ccco2)C(=O)NCCCn2ccnc2)cc1 | 49* | 0 | -2
COc1ccc(NC(=O)N[C@H]2CC[C@@H](CCn3cc(-c4ccc(OC)cc4)nn3)O[C@H]2CO)cc1 | 10 | . | .
COc1ccc(NC(=O)N(C)C[C@@H]2OCCCC[C@@H](C)Oc3ccc(NS(=O)(=O)c4cccs4)cc3C(=O)N([C@H](C)CO)C[C@@H]2C)cc1 | -6 | . | .
COc1cccc(/C=N/NC(=O)C(=O)N2CCCC2)c1O | 68* | -2 | -2
Cc1cccc(NC2=C(NC(=O)c3ccccc3)C(=O)c3ccccc3C2=O)c1 | 39* | 1 | 1
CN(CC(=O)Nc1ccc(S(=O)(=O)N2CCCC2)cc1)CC(=O)Nc1ccc(F)c(F)c1F | 0 | 0 | -4
COCCNC(=O)c1cn(CCOC)c(=O)c2c1c1ccccc1n2C | -7 | -2 | 49*
CCOC(=O)C1CCCN(S(=O)(=O)c2ccc(Cl)nc2)C1 (stereo not given) | -3 | 1 | 46*
O=C(C[C@H]1CC[C@@H](NC(=O)C2CCC2)[C@@H](CO)O1)NCc1ccccc1Cl | -5 | . | .
O=C(CSc1nnc(C2CC2)n1Cc1ccccc1)N1CCN(S(=O)(=O)c2ccccc2)CC1 | -2 | 1 | 42*
S=c1[nH]nc(-c2ccc(Cl)cc2)n1/N=C/c1cccs1 | -2 | 0 | 3
Cc1c(/C=N\NC(=O)C2COc3ccccc3O2)c2ccccc2n1C (stereo not given) | 0 | -2 | -1
CC(C)(C)c1ccc(C(=O)NCc2nnc(SCC(=O)NCc3ccco3)o2)cc1 | 4 | 9 | -2
CCOc1ccc(NC(=O)NCc2ccccn2)cc1 | -5 | -2 | 0
Cc1ccc(S(=O)(=O)N(CC(=O)NCCC2=CCCCC2)Cc2ccccc2)cc1 | 7 | 0 | -1
COc1ccccc1CN1CC[C@@H]2[C@H]1c1cc(-c3ccc(C(=O)N(C)C)cc3)ccc1N[C@@H]2CO | 5 | . | .
CN(c1ccccc1)S(=O)(=O)c1ccc(C(=O)Nc2nnc(C3CC3)o2)cc1 | -1 | -3 | -7
CCOC(=O)C1=C(O)/C(=C\c2ccc(O)c(OCC)c2)N=C1C | 2 | 0 | 63*
COc1cccc2sc(NNC(=O)COc3ccccc3)nc12 | -3 | -1 | .
Cc1cc(=O)oc2c(C)c(OC(C)C(=O)NCCN3CCOCC3)ccc12 (stereo not given) | -2 | -3 | -1
C[C@@H]1CCCCO[C@H](CN(C)C(=O)CCC(F)(F)F)[C@H](C)CN([C@H](C)CO)C(=O)c2cc(NC(=O)Cc3ccccc3)ccc2O1 | -10 | . | .
COc1ccc(N2CCN(Cc3nc(N)nc(Nc4ccccc4OC)n3)CC2)cc1 | 50* | -4 | 1
O=C(C1CC1)N1C[C@H]2[C@@H](c3ccccc31)[C@@H](CO)N2C(=O)c1ccccn1 | -10 | . | .
C[C@@H]1CCCCO[C@H](CN(C)Cc2ccccc2)[C@@H](C)CN([C@@H](C)CO)C(=O)c2cc(NS(=O)(=O)c3cn(C)cn3)ccc2O1 | -21 | . | .
SMILES | ARNT-TACC3 inh | CAL PDZ FP-1 | CAL PDZ FP-2
Cc1ccc(C)c(NC(=O)CS(=O)(=O)c2c[nH]c3ccccc23)c1 | -3 | . | 1
C[C@@H]1CCCCO[C@H](CN(C)S(C)(=O)=O)[C@@H](C)CN([C@@H](C)CO)C(=O)c2cc(NS(C)(=O)=O)ccc2O1 | -6 | . | .
COc1ccc(NC(=O)N(C)C[C@@H]2OCCCC[C@H](C)Oc3ccc(NC(=O)NC4CCCCC4)cc3C(=O)N([C@@H](C)CO)C[C@@H]2C)cc1 | -10 | . | .
CC1CCCC(C)N1/N=C/c1ccc(N(C)C)cc1 (stereo not given) | 8 | 35 | -2
O=C1NCCCCC1NS(=O)(=O)c1ccc(F)c(F)c1 (stereo not given) | 5 | -1 | 110*
CCC(=O)N(C)C[C@H]1Oc2cc(C#CCC3CCCC3)ccc2S(=O)(=O)N([C@@H](C)CO)C[C@H]1C | 3 | . | .
O=C(CCCN1C(=O)/C(=C\c2ccccc2)SC1=S)Nc1ccc(O)cc1C(=O)O | 5 | -1 | 77*
C[C@H](CO)N1C[C@H](C)[C@H](CN(C)C)Oc2ccc(NC(=O)Nc3ccccc3)cc2C1=O | 9 | . | .
COc1ccc(CN2C[C@@H](C)[C@@H](OC)CN(C)C(=O)c3cc(NC(=O)C4CC4)ccc3OC[C@H]2C)cc1 | -3 | . | .
CO[C@@H]1CN(C)C(=O)c2ccc(NC(=O)C3CCOCC3)cc2OC[C@@H](C)N(C(C)=O)C[C@@H]1C | -21 | . | .
O=C(NCCc1ccccc1)C(=O)NCC1OCCN1S(=O)(=O)c1ccccc1 (stereo not given) | -3 | 0 | 1
O=C(NCc1ccccn1)c1ccc([N+](=O)[O-])cc1 | . | -2 | -2
COCc1cn(CC[C@@H]2CC[C@@H](NC(=O)c3ccncc3)[C@H](CO)O2)nn1 | -1 | . | .
O=C(CCCN1C(=O)/C(=C/c2ccccc2)SC1=S)Nc1ccccc1O | 20 | -1 | -3
CCOc1ccc(NC(=S)N=Nc2c(O)[nH]c3ccccc23)cc1 | 0 | -3 | -3
NC(=S)N=Nc1c(O)[nH]c2ccccc12 | 31 | -1 | .
O=C(NCc1ccccn1)c1ccc(Cl)c(S(=O)(=O)N2CCCCCC2)c1 | 46* | -1 | -4
COc1cc2nc(=S)n(CCCN3CCOCC3)c(N)c2cc1OC | 56* | -2 | 5
C/C(=N/NC(=O)c1ccncc1)c1ccccc1 | 1 | 0 | -6
CCc1ccc(-c2cc(C(=O)NN3CCOCC3)c3ccccc3n2)cc1 | -2 | . | -6
C[C@H](CO)N1C[C@H](C)[C@H](CN(C)C(=O)Nc2ccc(F)cc2)Oc2ncc(C#CC(C)(C)O)cc2C1=O | -16 | . | .
CC1CCCCC12NC(=O)N(CC(=O)OCc1ccccc1F)C2=O (stereo not given) | 9 | -2 | -4
COc1ccc(C2CC(c3ccccc3OC(C)=O)=NN2C(C)=O)cc1 (stereo not given) | -3 | -1 | 91*
C[C@H](CO)N1C[C@H](C)[C@H](CN(C)Cc2ccc(Oc3ccccc3)cc2)Oc2ccc(NC(=O)Nc3cccc4ccccc34)cc2CC1=O | -3 | 0 | 0
O=C(C[C@H]1C=C[C@H](NC(=O)C2CC2)[C@H](CO)O1)NCc1ccccc1Cl | -9 | . | .
O=C(Nc1ccc(Br)cn1)c1ccc2ccccc2c1 | -5 | -1 | 4
CCCCNC(=O)CSc1nc(CCC)nc2ccccc12 | -1 | 0 | 30*
Cc1ccc(C)c(NC(=O)c2ncn[nH]2)c1 | -1 | -2 | -3
NNC(=O)c1ccc(CSc2cccc3cccnc23)cc1 | -3 | -2 | -2
